CXCR6 block: blocks human CXCR6 beta-arrestin recruitment | O00574 | CHO-K1 PathHunter CXCR6 beta-arrestin, luminescence | inhibition, % at 20 µM | 0.36% of 360,000 active | AID 602244; in the data active = inhibition above about 34%, passing the limit was not always enough;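 note: antagonist mode with CXCL16 agonist at 10 nM final; 0% = 10 nM CXCL16 with DMSO and 100% = unstimulated wells without agonist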
APJ ag: APJ receptor agonism; 0.11% of 330,000 active; activation, % at 20 µM; P35414; CHO-K1 APJ PathHunter beta-arrestin, luminescence; 0% DMSO wells, 100% apelin;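 active = activation more than six SD over the plate average, tested at 20 µM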;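 note: 0% = DMSO alone and 100% = apelin-13 at 10 nM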
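Assay system – PathHunter CHO-K1 APJ (AGTRL-1) beta-arrestin reporter cells · Compound – one dose, 20 µM compound, 1% DMSO · Timing – compound 90 min 25 °C, reagent 1 h · Measured by – luminescence from split beta-galactosidase complementation, Galacton Star/Emerald II substrate · Measure – beta-arrestin recruitment to APJ as agonist activity, luminescent signal · Benchmarks – DMSO vs Apelin-13 10 nM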
APJ antag: antagonists of human APJ apelin receptor; P35414; CHO-K1 APJ beta-arrestin complementation, luminescence; inhibition, % at 20 µM; 0.32% of 330,000 active;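 active = inhibition above about 40% at 20 µM, limit read from the data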;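 note: cells challenged with 10 nM apelin-13 agonist together with compound; plate controls were apelin-13 plus DMSO wells for no effect and DMSO wells lacking apelin-13 for full effect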
EBI2 block: blocks human EBI2 receptor beta-arrestin signaling. P32249. EBI2 beta-arrestin recruitment, luminescence, 7a,25-OHC stimulated. AID 651636. 0.81% of 360,000 active. inhibition, % at 5 µM; in the data active = inhibition above about 38%;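 note: enzyme fragment complementation signal reports receptor beta-arrestin coupling in cells; 0% = agonist plus DMSO wells and 100% = wells without agonist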
CCR6 antagonist: antagonists of human CCR6 receptor. 0.49% of 340,000 active. CHO-K1 CCR6 PathHunter beta-arrestin, luminescence, CCL20-stimulated. inhibition, % at 20 µM;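 active = compounds whose inhibition of the agonist-driven luminescence signal at 20 µM reaches about 50%, limit read from the data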;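 note: cells stimulated with CCL20 at 14 nM final; plate controls were DMSO with CCL20 for no effect and DMSO without agonist for full effect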
Target sequence (P51684 whole entry, looked up): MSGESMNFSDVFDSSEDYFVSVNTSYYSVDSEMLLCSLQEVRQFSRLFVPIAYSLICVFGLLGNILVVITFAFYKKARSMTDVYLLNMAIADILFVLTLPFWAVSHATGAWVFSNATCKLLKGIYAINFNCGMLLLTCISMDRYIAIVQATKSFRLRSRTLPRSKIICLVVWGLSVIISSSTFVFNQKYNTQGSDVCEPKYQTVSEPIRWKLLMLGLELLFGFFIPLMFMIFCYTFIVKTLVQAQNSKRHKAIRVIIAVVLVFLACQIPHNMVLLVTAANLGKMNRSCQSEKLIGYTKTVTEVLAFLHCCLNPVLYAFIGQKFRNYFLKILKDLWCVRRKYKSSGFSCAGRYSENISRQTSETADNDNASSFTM
EBI2 conf: EBI2 (human) antagonism, single concentration confirmation; inhibition, % at 5 µM; EBI2 beta-arrestin luminescence, 7a,25-OHC antagonism; AID 651997; 29% of 2,400 active; shares compounds with EBI2 block;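 active = inhibition of at least 50%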
EBI2 ag: EBI2 agonism counter-screen. shares compounds with EBI2 block. 2,400 tested, under 10 active. EBI2-expressing cells, agonist mode, luminescence, 60 min; 0% vehicle, 100% 7α,25-dihydroxycholesterol control. activation, % at 5 µM. AID 652000;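 active = activation of at least 50%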
bGal counter: counter-screen for EBI2 antagonists: E. coli beta-galactosidase inhibition; shares compounds with EBI2 block; purified beta-galactosidase, luminescent Galacton Star, 15 min; inhibition, % at 5 µM; 1% of 2,400 active;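 active = replicate-average signal at least 3 plate SD below neutral wells, shown as high inhibition, flagging enzyme-inhibiting false positives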;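 note: 0% = DMSO wells with enzyme and 100% = wells lacking enzyme; higher means stronger loss of beta-gal luminescence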
Starred values were filed as active, the others as inactive. Sampled rows, rich in hits. Any-hit rate of the full collection: about 1.5%.

For O=C(c1cc2cc(F)ccc2[nH]1)N1CCN(C(=O)c2ccco2)CC1 the results were CXCR6 block -8, APJ ag 2, APJ antag -65, EBI2 block 67*, CCR6 antagonist -15, EBI2 conf 37, EBI2 ag -1 and bGal counter 4.
`COc1ccc(C(=O)N2CCN(C(=O)c3ccc(-c4ccccc4)cc3)CC2)cc1OC` gave CXCR6 block 2, APJ ag 1, APJ antag 6, EBI2 block 81*, CCR6 antagonist 15, EBI2 conf 49, EBI2 ag 0 and bGal counter 11.
Screening COc1ccc(C2C(C)C(=O)C(C)C(c3ccc(OC)cc3)N2N=O)cc1 (stereo not given) returned CXCR6 block 5, EBI2 block 21 and CCR6 antagonist 13.
Screening O=C(COc1ccccc1)Nc1ccc2c(c1)C(=O)N(CC1CCCO1)C2=O (stereo not given) returned CXCR6 block -3, APJ ag -4, APJ antag -4, EBI2 block 45*, CCR6 antagonist 6, EBI2 conf 21, EBI2 ag 0 and bGal counter 8.
`COc1cc(/C=C2/SC(=S)N(Cc3ccccc3)C2=O)ccc1OCC(=O)O` gave CXCR6 block -1, APJ ag -1, APJ antag -9, EBI2 block 3 and CCR6 antagonist 14.
Screening COCCN1C(=O)c2cc(C(=O)Nc3cccc(F)c3)ccc2C1Nc1cccc(F)c1 (stereo not given) returned CXCR6 block 0, APJ ag 3, APJ antag 0, EBI2 block 75*, CCR6 antagonist 2, EBI2 conf 39, EBI2 ag 0 and bGal counter -16.
Screening C#CCNC(=O)C[C@@H]1C[C@@]2(C(=O)OC)CC(C)(C)CC=C2N(CCCCCCCC)C1=O returned EBI2 block -4.
`OC(c1ccccc1)c1ncc(-c2cccc(OCc3ccccc3)c2)[nH]1` (stereo not given) gave CXCR6 block -1 and EBI2 block 5.
COc1ccc(N/C=C(\C#N)c2ccc(OCCCF)cc2)cc1 was read as CXCR6 block 9, APJ ag -8, APJ antag -1, EBI2 block 72*, CCR6 antagonist 10, EBI2 conf 37, EBI2 ag -1 and bGal counter -12.
For Cc1onc(-c2ccccc2)c1-c1nnc(-c2ccccc2C(F)(F)F)o1 the results were CXCR6 block 10, APJ ag -3, APJ antag 10, EBI2 block 4 and CCR6 antagonist 1.
For O=C(NCCc1ccccc1)c1ccc(CS(=O)Cc2ccc(Cl)cc2)o1 (stereo not given) the results were CXCR6 block -4, APJ ag -2, APJ antag 2, EBI2 block 60*, CCR6 antagonist 10, EBI2 conf 35, EBI2 ag 1 and bGal counter 7.
`COc1cccc2sc(Nc3nc(-c4cc5ccccc5oc4=O)cs3)nc12` gave CXCR6 block 15, EBI2 block 46*, CCR6 antagonist 24, EBI2 conf 20, EBI2 ag -1 and bGal counter -10.
COc1cc(C(=O)N2CCN(C(=O)c3ccccc3)CC2)cc(OC)c1OC was read as CXCR6 block -1, APJ ag -1, APJ antag 13, EBI2 block -1 and CCR6 antagonist -18.
Screening COc1ccc(-c2cc(C(=O)N3CCN(C(c4ccccc4)c4ccccc4)CC3)no2)cc1 returned CXCR6 block 0, APJ ag -5, APJ antag 0, EBI2 block 91*, CCR6 antagonist 13, EBI2 conf 76*, EBI2 ag 0 and bGal counter 9.
`CCCCOC(=O)C(C#N)c1nc2ccccc2nc1N1CCN(Cc2ccc3c(c2)OCO3)CC1` (stereo not given) gave CXCR6 block 25, APJ ag -7, APJ antag 9, EBI2 block 46*, CCR6 antagonist 17, EBI2 conf 18, EBI2 ag -2 and bGal counter -3.

Source: PubChem BioAssay
